This is a sample that favours compounds with a hit; in the whole collection about 1.8% have one here.
APJ ag: agonists of human APJ apelin receptor; P35414; CHO-K1 APJ PathHunter beta-arrestin, luminescence; 0% DMSO wells, 100% apelin; activation, % at 20 µM; actives 0.11% (n = 330,000);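 active = activation more than six SD over the plate average, tested at 20 µM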
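system = engineered CHO-K1 APJ arrestin reporter cells | input = 1000 cells per well | timing = overnight seeding, 90 min compound at 25 °C, 1 h detection | measured by = enzyme-fragment complementation luminescence | read-out = beta-arrestin recruitment to APJ as agonist activity, luminescent signal | control set = negative DMSO alone, positive Apelin-13 at 10 nM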
B2AR ag: activates human beta-2 adrenergic receptor causing internalization; response, % (concentration not given with the values); P07550; actives 0.43% (n = 340,000); Am2.2-beta2AR cells, FAP receptor internalization, flow cytometry;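 active = response above a set limit, near 3 SD of response in nonfluorescent compounds, cut at about 42% in these data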
CXCR6 block: blocks human CXCR6 beta-arrestin recruitment; O00574; CHO-K1 PathHunter CXCR6 beta-arrestin, luminescence; inhibition, % at 20 µM; actives 0.36% (n = 360,000); in the data active = inhibition above about 34%, passing the limit was not always enough;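 also: antagonist mode with CXCL16 agonist at 10 nM final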
CCR6 antag: blocks CCL20-driven beta-arrestin recruitment at human CCR6; P51684; CHO-K1 CCR6 PathHunter beta-arrestin, luminescence, CCL20-stimulated; inhibition, % at 20 µM; actives 0.49% (n = 340,000); AID 493098;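 active = compounds whose inhibition of the agonist-driven luminescence signal at 20 µM reaches about 50%, limit read from the data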;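 also: cells stimulated with CCL20 at 14 nM final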
Target sequence (P51684 whole entry, looked up): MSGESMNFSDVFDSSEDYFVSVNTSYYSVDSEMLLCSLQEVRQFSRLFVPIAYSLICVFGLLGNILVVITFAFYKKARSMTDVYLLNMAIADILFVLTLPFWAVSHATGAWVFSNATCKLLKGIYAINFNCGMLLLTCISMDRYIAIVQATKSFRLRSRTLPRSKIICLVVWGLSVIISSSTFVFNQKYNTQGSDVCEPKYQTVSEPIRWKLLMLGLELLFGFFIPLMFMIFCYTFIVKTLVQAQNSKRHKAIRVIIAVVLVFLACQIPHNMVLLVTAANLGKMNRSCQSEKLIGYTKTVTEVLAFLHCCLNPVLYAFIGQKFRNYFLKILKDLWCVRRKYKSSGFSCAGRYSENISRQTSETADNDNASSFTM
APJ antag: blocks the human apelin receptor APJ | P35414 | CHO-K1 APJ beta-arrestin complementation, luminescence | inhibition, % at 20 µM | actives 0.32% (n = 330,000);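 active = inhibition above about 40% at 20 µM, limit read from the data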;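 also: cells challenged with 10 nM apelin-13 agonist together with compound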
EBI2 block: antagonists of human EBI2 receptor. P32249. EBI2 beta-arrestin recruitment, luminescence, 7a,25-OHC stimulated. inhibition, % at 5 µM. actives 0.81% (n = 360,000); in the data active = inhibition above about 38%;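 also: enzyme fragment complementation signal reports receptor beta-arrestin coupling in cells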
APJ ag conf: APJ receptor agonism confirmation; shares compounds with APJ ag; CHO-K1 APJ PathHunter beta-arrestin, luminescence; activation, % at 20 µM; actives 10% (n = 310); AID 2764;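 active = activation above 40%, taking the highest of four retests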
Hits are given with their value; - = inactive; . = no result given.

SMILES	APJ ag	B2AR ag	CXCR6 block	CCR6 antag	APJ antag	EBI2 block	others
O=C(c1c[nH]c(C(=O)C(Cl)(Cl)Cl)c1)c1ccccc1F	-	-	-	-	-	-
COc1ccc(NC(=O)/C(Cl)=C(/Cl)S(=O)(=O)Cc2ccc(C)cc2)cn1	.	62	48	57	.	70
O=C(CCCN1C(=O)/C(=C/c2ccccc2Cl)SC1=S)NNC(=O)c1ccc(Cl)cc1	-	-	-	-	-	60
COc1cccc(CN(C)C(=O)Cc2c[nH]c3ccccc23)c1OC	-	-	-	-	-	-
O=S(=O)(c1ccc(NC(=S)N/N=C/c2ccc(O)c(O)c2)cc1)N1CCOCC1	-	-	-	-	-	-
CC(=O)Nc1ccc(NC(=O)C(C)OC(=O)C2(c3ccccc3F)CCCC2)cc1 (centres undefined)	-	-	-	-	-	-
COc1ccc2noc3c2c1C(=O)c1ccccc1-3	21.4	-	-	-	-	-	APJ ag conf=-
Cc1ccc(S(=O)(=O)CCC(=O)c2cccc([N+](=O)[O-])c2)cc1	-	-	-	59	-	-
CCC(C)(C)C1CCC(=NNC(=S)Nc2ccccc2)CC1 (centres undefined)	-	-	-	-	-	-
O=[N+]([O-])c1ccc(/C=N/Nc2ccnc3cc(Cl)ccc23)o1	-	-	-	-	-	-
N#C/C(=C\c1ccc(N2CCOCC2)c([N+](=O)[O-])c1)c1nc2ccccc2[nH]1	-	-	-	-	-	-
COc1ccc(S(=O)(=O)N2CCC3CC2c2cc(N4CCOCC4)ccc23)cc1 (centres undefined)	.	-	-	-	.	-
C=CCc1cc(Cl)ccc1OCCCNCCO	-	-	-	-	-	-
O=C(OCn1ncc(Cl)c(Cl)c1=O)c1ccc(C(F)(F)F)cc1	-	-	-	-	-	-
c1cn2c(NC3CCCCC3)c(-c3ccc(SC4CCCCC4)cc3)nc2cn1	-	-	-	-	-	-
CC1(C(=O)NS(=O)(=O)c2ccc(F)cc2F)CCN1C(=O)Cc1ccc(Cl)cc1Cl (centres undefined)	.	.	-	.	.	-
COc1cc2ccccc2cc1C(=O)Nc1ccc(N2CCN(C(=O)C(C)C)CC2)cc1	19.6	-	-	-	-	-	APJ ag conf=-
CCOc1cc2[nH]c(=S)n(CC3CCCN3CC)c(=O)c2cc1OCC (centres undefined)	17.1	.	-	-	-	-	APJ ag conf=-
CSC1=NC(C)(C)C=C(/C=C/c2c(Cl)cccc2Cl)N1	-	-	-	-	-	-
CCCC(=O)N1CCN(c2ccc(NC(=O)c3ccc([N+](=O)[O-])o3)cc2)CC1	.	-	-	-	.	-
CCC(C(=O)OCC(=O)Nc1ccc(OC)cc1OC)c1ccccc1 (centres undefined)	-	-	-	-	-	-
Cc1c(C(=O)Nc2cccc(C(F)(F)F)c2)oc2ccc(S(=O)(=O)N3CCOCC3)cc12	21.5	-	-	-	-	-	APJ ag conf=-
Nc1ccn([C@@H]2O[C@H](C(=O)NCc3ccc4c(c3)OCO4)[C@@H](O)[C@H]2O)c(=O)n1	.	.	-	.	.	-
Cc1ccc2oc(C(=O)N3CCCCCC3)c(C)c2c1	-	-	-	-	-	-
N#Cc1nc(-c2ccc(OCc3ccc(Cl)cc3)cc2)oc1N1CCOCC1	25.2	-	-	-	-	-	APJ ag conf=-
SMILES	APJ ag	B2AR ag	CXCR6 block	CCR6 antag	APJ antag	EBI2 block	others
Cc1sc2nc(CN3CCOCC3)nc(NS(=O)(=O)c3cc(Cl)ccc3Cl)c2c1C	-	-	-	-	-	-
O=C(NC(Cc1ccccc1)C(=O)N1CCN(S(=O)(=O)c2ccccc2F)CC1)c1ccccc1 (centres undefined)	26.1	-	-	-	-	-	APJ ag conf=-
O=C(C#Cc1ccccc1)c1cccc([N+](=O)[O-])c1	-	67	91	93	-	-
Cc1ccc(C2C(C#N)=C(N)Oc3nc(-c4ccccc4)[nH]c32)o1 (centres undefined)	29.7	-	-	-	-	-	APJ ag conf=-
CCCc1ccc(C2=Nn3c(nnc3C(C)C)SC2)cc1	-	66	-	-	-	-
C/C(=N\NC(=S)Nc1ccc(F)cc1)c1ccc2c(c1)OCCO2	-	-	-	58	-	-
C[C@@H]1CN([C@@H](C)CO)C(=O)CCCn2cc(nn2)CO[C@H]1CN(C)S(=O)(=O)c1ccccc1F	.	.	-	.	.	-
COC(=O)C1(Cc2cc(-c3cccnc3)no2)CCN(C(=O)OC(C)(C)C)CC1	36.4	-	-	-	-	-	APJ ag conf=-
N/C(=N\OC(=O)c1cccs1)C1(c2ccc(Cl)cc2Cl)CC1	-	-	-	-	-	-
CC1=C(c2ccc(C)cc2)[N+](=O)C(C)(C)N1[O-]	10.3	-	-	-	-	-	APJ ag conf=-
CCCCCCc1cc2cc(C(=O)Nc3ccccc3)c(=O)oc2cc1O	11.3	-	-	-	-	-	APJ ag conf=43.0
N/C(Cc1ccc(Cl)c(Cl)c1)=N\OC(=O)c1cccs1	19	-	-	-	-	-	APJ ag conf=40
COC/C=C/C1=CC2=CC(=O)C(C)(OC(=O)c3cnc4ccccc4n3)C(=O)C2=CN1C1CCCC1 (centres undefined)	121.9	.	.	.	-	.	APJ ag conf=-
CC(=O)Nc1cccc(-c2cc(C)c3cc4c(cc3n2)OCO4)c1	-	-	-	-	-	-
COc1cccc(CN2CCN(C(=O)c3cccc4ccccc34)CC2)c1OC	-	-	-	-	-	-
CCCCNc1c(-c2ccc(OC)c(SC(C)CC)c2)nc2ccc(C)cn12 (centres undefined)	26.1	-	-	-	-	-	APJ ag conf=-
CC12CCC(O)CC1=CCC1C2CCC2(C)C3=NN=CC3CC12 (centres undefined)	.	-	-	-	.	-
CC(=O)NC(CC(=O)NNC(=O)c1cc2ccccc2cc1O)c1ccccc1 (centres undefined)	29.9	-	-	-	-	-	APJ ag conf=-
CCOc1ccc(C(=O)NC(=S)Nc2ccc(N3CCC(C)CC3)cc2)cc1[N+](=O)[O-]	.	-	-	53	.	-
CCCCNc1c(-c2ccc(OC)c(SC3CCCCC3)c2)nc2ccc(C)cn12	17.5	75.7	-	-	-	-	APJ ag conf=-
CC1CCN(S(=O)(=O)c2ccc(NC(=S)NC(=O)c3ccc(Cl)cc3)cc2)CC1	-	-	-	55	-	-
COc1ccc(-c2cn3c(C)c(C(=O)Nc4cccc(NC(C)=O)c4)sc3n2)cc1	16.9	-	-	-	-	-	APJ ag conf=-
O=C(CSc1nnc(SCc2ccccc2)s1)N/N=C/c1ccc(Cl)cc1Cl	-	-	-	-	-	-
O=C(NCCCN1CCCC1=O)c1cc(S(=O)(=O)N2CCOCC2)ccc1Cl	-	-	-	-	-	-
COc1ccc(C(=O)NNC(=O)CSc2nnc(-c3cccnc3)n2C)cc1	-	-	-	-	-	-
